# Sampled rows, rich in hits. Any-hit rate of the full collection: about 4%.
# OX1R antag-1: blocks the human orexin 1 receptor; 330,000 compounds, 0.43% hits; inhibition, % at 5 µM; CHO/OX1R cells, Fluo-8 calcium fluorescence, orexin A; AID 434989;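 active means inhibition above its plate's threshold, mean inhibition of all tested compounds on the plate plus 3 SD, cut at about 37% in these data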;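 further: 0% = orexin A challenge wells and 100% = SB-334867-A antagonist wells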
# Target sequence (O43613 whole entry, looked up): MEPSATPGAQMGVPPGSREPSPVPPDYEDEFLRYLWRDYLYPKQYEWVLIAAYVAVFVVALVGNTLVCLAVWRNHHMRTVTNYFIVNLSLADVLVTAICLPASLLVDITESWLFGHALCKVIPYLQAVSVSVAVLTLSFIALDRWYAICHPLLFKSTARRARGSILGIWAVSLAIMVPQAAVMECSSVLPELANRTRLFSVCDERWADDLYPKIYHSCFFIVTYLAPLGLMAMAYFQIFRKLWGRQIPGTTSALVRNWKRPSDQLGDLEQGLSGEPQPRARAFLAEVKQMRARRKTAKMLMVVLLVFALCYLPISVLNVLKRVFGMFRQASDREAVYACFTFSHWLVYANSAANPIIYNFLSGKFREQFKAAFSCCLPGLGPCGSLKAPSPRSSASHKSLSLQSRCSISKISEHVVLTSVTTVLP
# CHO parental Ca: counter-screen for OX1R antagonists: effect in parental CHO cells; parental CHO-K1, ATP-induced calcium, Fluo-8 fluorescence; 330,000 compounds, 0.63% hits; inhibition, % at 5.6 µM;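 active means inhibition above that plate's mean sample inhibition plus 3 SD, cut at about 26% in these data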;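 further: 0% = ATP-challenged DMSO wells and 100% = DMSO wells without ATP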
#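 Material: parental CHO cells / Compound: single nominal dose of 5.6 µM per compound / Signal: Fluo-8 fluorescence / Replicates: singlicate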
# TAAR1 agonist: human TAAR1 agonism. Q96RJ0. CHO RD-HGA16 TAAR1, Fluo-8 calcium fluorescence; vehicle wells 0%, saturating PEA agonist 100%. activation, % at 3 µM. 360,000 compounds, 0.99% hits;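 active means activation above the mean activation of all test compounds in the run plus 3 SD, cut at about 38% in these data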
# Target sequence (Q96RJ0 whole entry, looked up): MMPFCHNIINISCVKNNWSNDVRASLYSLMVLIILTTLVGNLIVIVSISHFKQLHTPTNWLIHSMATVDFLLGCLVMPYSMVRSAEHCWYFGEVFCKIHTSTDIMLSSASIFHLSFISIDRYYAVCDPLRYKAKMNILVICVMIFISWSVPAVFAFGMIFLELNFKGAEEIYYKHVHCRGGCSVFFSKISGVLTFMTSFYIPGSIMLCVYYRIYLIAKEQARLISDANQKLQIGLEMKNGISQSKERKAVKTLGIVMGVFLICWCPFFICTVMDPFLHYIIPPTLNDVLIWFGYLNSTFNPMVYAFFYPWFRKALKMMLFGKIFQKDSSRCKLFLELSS
#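 Repeats: no replicates (n 1) | Material: CHO-derived RD-HGA16 cells with stable Gα16 and human TAAR1 | Technique: Kinetic Fluo-8 calcium fluorescence | Schedule: 17-24 h seeding, 75 min 37 °C dye, 30 min RT | Evaluation: % activation from peak over basal fluorescence ratio, DMSO-to-PEA scaled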
# OX1R antag-2: OX1R (human) antagonism; O43613; 330,000 compounds, 1.8% hits; inhibition, % at 6.6 µM; OX1R-expressing cells, FRET antagonist read-out; in the data active means inhibition mostly above about 38%, no sharp cut-off; inactive means mostly below about 40%;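 further: 0% = agonist challenge alone and 100% = reference antagonist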
# TAAR1 antag: antagonists of human TAAR1. Q96RJ0. CHO RD-HGA16 TAAR1, Fluo-8 calcium fluorescence, antagonist. inhibition, % at 3 µM. 360,000 compounds, 1.5% hits. AID 624466;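 active means inhibition above a per-plate cutoff, the mean inhibition of test compounds on that plate plus 3 SD, cut at about 49% in these data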;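 further: 0% = DMSO plus EC80 beta-PEA response and 100% = DMSO alone without agonist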
#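 Assay system: RD-HGA16 CHO cells with stable hTAAR1 and Gα16 / Reagent: EC80 β-phenethylamine stimulus / Doses: 3 µM, single point / Timing: dye loading 75 min at 37 °C, then 30 min room temperature / Measured by: Fluo-8 intracellular calcium dye fluorescence, real-time kinetic reads / Controls: vehicle wells and EC80 agonist wells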
# nonsel antag count: counter-screen for TAAR1 antagonists: nonselective antagonists. counterscreen cell line, calcium fluorescence, antagonist mode. 2,400 compounds, 77% hits. inhibition, % at 3 µM. shares compounds with TAAR1 antag; in the data active means inhibition above about 22%;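 further: CHO-Ga16 host cells stimulated with ATP at an EC80 level; 0% = agonist EC80 plus vehicle and 100% = vehicle without agonist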
# TAAR1 antag conf: human TAAR1 antagonism, confirmed | shares compounds with TAAR1 antag | TAAR1-expressing cells, fluorescence antagonist read-out | inhibition, % at 3 µM | 2,400 compounds, 40% hits; in the data active means inhibition above about 49%;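 further: CHO-Ga16 host cells challenged with agonist PEA near its EC80; 0% = agonist at EC80 plus vehicle and 100% = vehicle with no agonist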
# Ga16 ag counter: nonselective Ga16 agonism, counter-screen; shares compounds with TAAR1 antag; Ga16-expressing cells, calcium fluorescence, agonist counterscreen; activation, % at 3 µM; 2,400 compounds, 18% hits; in the data active means activation above about 12%;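 further: 0% = vehicle wells and 100% = saturating stimulus response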
# TAAR1 ag count: activates human TAAR1 in antagonist counter-screen; AID 651955; shares compounds with TAAR1 antag; hTAAR1 cell line, fluorescence activation, agonist mode; activation, % at 3 µM; 2,400 compounds, 2% hits; in the data active means activation above about 37%;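 further: CHO cells stably expressing TAAR1 with calcium dye readout; 0% = DMSO vehicle and 100% = full agonist response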
# An asterisk follows results filed as active; x = not tested or not shown.
SMILES,OX1R antag-1,CHO parental Ca,TAAR1 agonist,OX1R antag-2,TAAR1 antag,nonsel antag count,TAAR1 antag conf,Ga16 ag counter,TAAR1 ag count
COc1ccc(/C=N/NC(=O)c2cccc(NC(=O)c3ccccc3Cl)c2)cc1,-15.2,-15.3,7.6,26.1,15.6,x,x,x,x
NC(=O)c1nsc(C(=O)N(Cc2ccco2)C(C(=O)NC2CCCC2)c2ccc(O)cc2)c1N (stereo not given),x,x,8.8,x,53.1*,21.9*,44.7,7.1,6.7
CSc1ccccc1C(=O)NCc1ccc(C)cc1,-17.7,-2.4,-2.5,1.1,103.5*,8.2,10.6,0.2,2.8
CC(C)(C)NC(=O)COC(=O)c1c2c(nc3ccccc13)CCC2,-21.3,-18.7,8.4,20.8,60.1*,26.8*,40.7,6.9,5.7
O=C(Nc1ccc2c(c1)OCO2)c1n[nH]c(=O)c2ccccc12,-19.7,6.9,-3.2,21.2,11.9,x,x,x,x
N#C/C(=C/c1ccc(N2CCCCCC2)o1)c1cccc(F)c1,-17.1,-12.8,8.7,10.9,17.0,x,x,x,x
CC(=O)C1=C(C)N(CC(C)C)C(=S)NC1c1ccc(Br)cc1 (stereo not given),x,x,-1.7,x,-11.5,x,x,x,x
CC1=CC(=O)C(C(C)C)=C/C1=C(\c1cc(C(C)C)c(OP(=O)(O)O)cc1C)c1ccccc1C(=O)O,-12.6,1.4,-0.2,0.1,-13.7,x,x,x,x
CCN(CC)c1ccc(C(=O)NNC(=O)C2CCN(c3ncnc4sc(C)c(C)c34)CC2)cc1,x,x,8.1,x,56.1*,25.9*,34.9,7.6,14.8
OC[C@@H]1CN(Cc2ccc(F)cc2)C[C@H](n2cnc3c(N4CCN(c5ccccc5)CC4)ncnc32)O1,x,x,10.3,x,64.3*,35.6*,54.7*,18.1*,20.4
O=C1CN(C(=O)COC(=O)c2cccs2)c2ccccc2N1,-9.2,-11.7,1.0,2.2,61.0*,12.5,0.6,1.8,2.4
CN(C)S(=O)(=O)c1cc(NC(=O)CNCCN2CCOCC2)ccc1Cl,-11.0,-9.3,0.4,14.8,104.5*,8.1,-3.4,3.1,5.2
CN(c1ccc(OCC(=O)OCC(=O)c2c(N)n(C)c(=O)n(C)c2=O)cc1)S(=O)(=O)c1ccc2ccccc2c1,-8.0,-3.0,14.8,23.8,76.9*,34.8*,56.4*,8.5,10.4
COc1cc(C(O)c2nc(/C=C/c3ccc(C(F)(F)F)cc3)cs2)ccc1F (stereo not given),x,x,0.2,x,7.8,x,x,x,x
CCOc1ccc(/C=C(\C#N)C(=O)c2c(C)[nH]c3ccccc23)cc1OC,-0.1,-3.8,2.1,14.3,57.9*,15.2,38.4,4.9,6.4
S=c1[nH]nc(Cc2noc3ccccc23)n1-c1ccccc1,-0.2,-2.7,2.6,15.3,-20.2,x,x,x,x
Cc1ccc(S(=O)(=O)N2C[C@H]3C(=O)C[C@@H](c4ccccc4)N(S(=O)(=O)c4ccc(C)cc4)[C@H]3C[C@H]2c2cccc(C)c2)cc1,x,x,0.2,x,-18.7,x,x,x,x
COc1cccc(C(=O)Nc2cccc(NC(=O)c3ccccc3Cl)c2)c1,-21.5,-26.1,10.0,15.8,67.7*,19.6,43.1,8.1,4.9
COc1ccc(NC(=O)Nc2cccc3ccccc23)c(OC)c1,-10.1,-6.9,23.6,29.6,59.4*,18.5,42.4,3.2,4.2
COC(=O)C=C1CCC2C3CCC4=CC(=O)CCC4(C)C3C(=O)CC12C (stereo not given),x,x,1.7,x,0.7,x,x,x,x
Cc1ccc(-c2csc(NC(=S)NC(=O)/C=C/c3ccco3)n2)cc1,-6.6,-3.7,12.4,12.9,12.3,x,x,x,x
COc1ccc(-c2[nH]c3ccccc3c2SCCNC(=O)c2ccccc2)cc1,-8.8,1.2,1.8,28.9,70.2*,23.0*,41.2,4.6,5.2
Cc1cc(C(=O)CN2CCCC(C)C2)c(C)n1-c1ccc(F)cc1 (stereo not given),-13.7,-10.2,1.0,-2.8,-2.1,x,x,x,x
O=C(Nc1cc(Cl)ccc1Cl)c1ccc(OC(=O)c2ccco2)cc1,-4.0,7.3,10.7,8.3,84.8*,24.6*,36.7,2.6,3.7
CCc1cc2c(COC(=O)c3cccc(NS(C)(=O)=O)c3)cc(=O)oc2cc1O,-0.3,-18.6,4.5,29.8,64.7*,33.0*,38.9,4.2,2.1
SMILES,OX1R antag-1,CHO parental Ca,TAAR1 agonist,OX1R antag-2,TAAR1 antag,nonsel antag count,TAAR1 antag conf,Ga16 ag counter,TAAR1 ag count
CCOC(=O)c1cc(-c2nnc(SCC(=O)Nc3ccc(F)cc3)o2)c(C)nc1C,-27.4,-28.2,9.4,18.3,54.5*,18.3,30.7,5.4,3.3
COc1ccccc1CN(Cc1nc2ccccc2c(=O)[nH]1)S(=O)(=O)c1ccc2ccccc2c1,-12.0,-32.2,7.3,38.7,70.3*,25.5*,55.7*,7.4,9.6
COc1ccc(C(C)=O)cc1COC(=O)c1cnc(Cl)c(Cl)c1,-33.9,-26.0,-0.2,18.4,12.6,x,x,x,x
Cc1ccc(C(C(=O)NCC2CCCO2)N(Cc2ccccc2)C(=O)c2ccc(-c3ccccc3)[nH]2)o1 (stereo not given),-28.8,-16.7,9.0,29.6,67.0*,30.7*,42.2,8.1,13.5
Cc1ccc(-c2cc(C(=O)Nc3ccccc3C(N)=O)c3ccccc3n2)o1,-25.4,-5.3,23.0,7.6,66.4*,34.3*,53.6*,12.9*,12.4
COc1cc(/C=N/NC(=O)c2cccnc2)ccc1OS(=O)(=O)c1cc(C)ccc1C,-19.5,-11.6,25.1,26.2,63.9*,31.6*,57.2*,13.9*,11.8
Cc1c(Cl)cnc(NC(=O)COC(=O)c2ccncc2)c1Cl,-24.3,-12.5,-3.5,8.2,100.7*,2.4,-0.8,-0.3,-1.0
COc1ccc(N(C)S(=O)(=O)c2cccc(C(=O)Nc3ccc(-n4cnnn4)cc3)c2)cc1,10.7,20.2,19.1,16.6,75.0*,46.6*,51.6*,13.3*,5.4
CC(C)Nc1nnc(SCC(=O)Nc2ccc3c(c2)C(=O)c2ccccc2C3=O)s1,-0.8,-4.4,21.9,39.0,68.4*,46.6*,58.8*,15.4*,16.1

# Bioassay records (PubChem BioAssay)
